{"source": "ChEMBL document CHEMBL3352033", "about": "“Jatrophanes from Euphorbia squamosa as potent inhibitors of Candida albicans multidrug transporters” (J Nat Prod, 2014)", "key": {"Candida albicans [1]": {"test_system": "Candida albicans", "experiment": "Inhibition of Candida albicans CaCdr1p-mediated drug efflux overexpressed in Saccharomyces cerevisiae assessed as nile red accumulation after 30 mins by flow cytometry", "summary_of_the_method": "(§1)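 Host is S. cerevisiae AD1-8u− deleted for its own multidrug transporters, carrying the C. albicans transporter ORF integrated at the PDR5 locus (AD-CDR1 or AD-MDR1). Cells are grown in YEPD at 30 °C from OD600 0.1 to 0.25, then resuspended as a 5% suspension in YEPD diluted 1:2 with water. NR is 7 μM final with inhibitor at 70 μM, 30 min at 30 °C. Read-out is flow cytometry of 10 000 cells. Three independent experiments.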"}, "Saccharomyces cerevisiae [2]": {"test_system": "Saccharomyces cerevisiae", "experiment": "Toxicity against Saccharomyces cerevisiae AD1-8u(-)", "format": "organism-based", "summary_of_the_method": "(§2)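 Yeast cells (10^4) seeded with inhibitor 0.15−80 μM or none, grown 48 h at 30 °C in YEPD; optical density measured. Growth without inhibitor set as 100%, and the concentration giving 50% growth taken as IC50. Means ± SD of three independent experiments, duplicate samples.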"}, "Saccharomyces cerevisiae [3]": {"test_system": "Saccharomyces cerevisiae", "experiment": "Toxicity against Saccharomyces cerevisiae AD1-8u(-) overexpressing CaCdr1p", "format": "organism-based", "summary_of_the_method": "as §2"}, "Saccharomyces cerevisiae [4]": {"test_system": "Saccharomyces cerevisiae", "experiment": "Toxicity against Saccharomyces cerevisiae AD1-8u(-) overexpressing CaMdr1p", "format": "organism-based", "summary_of_the_method": "as §2"}, "Saccharomyces cerevisiae [5]": {"test_system": "Saccharomyces cerevisiae", "experiment": "Resistance index, ratio of IC50 for Saccharomyces cerevisiae AD1-8u(-) overexpressing CaCdr1p to IC50 for Saccharomyces cerevisiae AD1-8u(-)", "format": "functional", "summary_of_the_method": "(§3)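 RI computed as the IC50 for the AD-CDR1 or AD-MDR1 strain divided by that for control strain AD1-8u−. Each IC50 comes from optical density after 48 h growth at 30 °C of 10^4 cells with inhibitor at 0.15−80 μM, 50% growth versus untreated. Means ± SD of three independent experiments.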"}, "Saccharomyces cerevisiae [6]": {"test_system": "Saccharomyces cerevisiae", "experiment": "Resistance index, ratio of IC50 for Saccharomyces cerevisiae AD1-8u(-) overexpressing CaMdr1p to IC50 for Saccharomyces cerevisiae AD1-8u(-)", "format": "functional", "summary_of_the_method": "as §3"}, "Saccharomyces cerevisiae [7]": {"test_system": "Saccharomyces cerevisiae", "experiment": "Growth inhibition of Saccharomyces cerevisiae AD1-8u(-) assessed as FIC of fluconazole by checkerboard method", "format": "functional", "summary_of_the_method": "(§4)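 Checkerboard per CLSI: yeast cells (10^4) in 96-well format with fluconazole 0.15−800 μM crossed with inhibitor 0.15−80 μM, grown 48 h at 30 °C in YEPD; growth read by optical density. FIC for FLC = IC50 of FLC in combination/IC50 alone; FIC for inhibitor likewise; FICI from both. Means ± SD of three independent experiments.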"}, "Saccharomyces cerevisiae [8]": {"test_system": "Saccharomyces cerevisiae", "experiment": "Growth inhibition of Saccharomyces cerevisiae AD1-8u(-) overexpressing CaCdr1p assessed as FIC of fluconazole by checkerboard method", "format": "functional", "summary_of_the_method": "as §4"}, "Saccharomyces cerevisiae [9]": {"test_system": "Saccharomyces cerevisiae", "experiment": "Growth inhibition of Saccharomyces cerevisiae AD1-8u(-) overexpressing CaMdr1p assessed as FIC of fluconazole by checkerboard method", "format": "functional", "summary_of_the_method": "as §4"}, "Saccharomyces cerevisiae [10]": {"test_system": "Saccharomyces cerevisiae", "experiment": "Growth inhibition of Saccharomyces cerevisiae AD1-8u(-) assessed as FIC of compound by checkerboard method", "format": "functional", "summary_of_the_method": "as §4"}, "Saccharomyces cerevisiae [11]": {"test_system": "Saccharomyces cerevisiae", "experiment": "Growth inhibition of Saccharomyces cerevisiae AD1-8u(-) overexpressing CaCdr1p assessed as FIC of compound by checkerboard method", "format": "functional", "summary_of_the_method": "as §4"}, "Saccharomyces cerevisiae [12]": {"test_system": "Saccharomyces cerevisiae", "experiment": "Growth inhibition of Saccharomyces cerevisiae AD1-8u(-) overexpressing CaMdr1p assessed as FIC of compound by checkerboard method", "format": "functional", "summary_of_the_method": "as §4"}, "Saccharomyces cerevisiae [13]": {"test_system": "Saccharomyces cerevisiae", "experiment": "Growth inhibition of Saccharomyces cerevisiae AD1-8u(-) assessed as FIC index by checkerboard method", "format": "functional", "summary_of_the_method": "as §4"}, "Saccharomyces cerevisiae [14]": {"test_system": "Saccharomyces cerevisiae", "experiment": "Growth inhibition of Saccharomyces cerevisiae AD1-8u(-) overexpressing CaCdr1p assessed as FIC index by checkerboard method", "format": "functional", "summary_of_the_method": "as §4"}, "Saccharomyces cerevisiae [15]": {"test_system": "Saccharomyces cerevisiae", "experiment": "Growth inhibition of Saccharomyces cerevisiae AD1-8u(-) overexpressing CaMdr1p assessed as FIC index by checkerboard method", "format": "functional", "summary_of_the_method": "as §4"}, "Candida albicans [16]": {"test_system": "Candida albicans", "experiment": "Inhibition of Candida albicans CaMdr1p-mediated drug efflux overexpressed in Saccharomyces cerevisiae assessed as nile red accumulation after 30 mins by flow cytometry", "summary_of_the_method": "as §1"}}, "note": "Calls of active or inactive are those of the source. The rule behind the calls is not given here.", "data": [{"smiles": "C=C1[C@H](OC(=O)c2ccccc2)[C@H]2[C@@H](OC(C)=O)[C@@H](C)C[C@]2(OC(C)=O)C(=O)[C@@H](C)/C=C/C(C)(C)C(=O)[C@H](OC(C)=O)[C@H]1OC(C)=O", "values": [{"measurement": "inhibition", "setting": "Candida albicans [1]", "result": "inactive"}]}, {"smiles": "CC(=O)O[C@@H]1[C@H](C)/C=C/C(C)(C)C(=O)C[C@@H](OC(=O)c2ccccc2)/C(C)=C/[C@H]2[C@@H](OC(=O)c3ccccc3)[C@H](C)C[C@]12OC(C)=O", "values": [{"measurement": "inhibition", "setting": "Candida albicans [1]", "result": "inactive"}]}, {"smiles": "C=C1CC(OC(C)=O)C(=O)C(C)(C)/C=C/[C@H](C)[C@@H](OC(C)=O)[C@@]2(OC(C)=O)C[C@@H](C)[C@H](OC(=O)c3ccccc3)[C@@H]2[C@H]1OC(C)=O", "note": "(some centres not stated)", "values": [{"measurement": "inhibition", "setting": "Candida albicans [1]", "result": "Active"}, {"measurement": "IC50", "setting": "Saccharomyces cerevisiae [2]", "result": 2300, "unit": "nM"}, {"measurement": "IC50", "setting": "Saccharomyces cerevisiae [3]", "result": 31.7, "unit": "µM"}, {"measurement": "IC50", "setting": "Saccharomyces cerevisiae [4]", "result": 25, "unit": "µM"}, {"measurement": "Ratio IC50", "setting": "Saccharomyces cerevisiae [5]", "result": 13.8}, {"measurement": "Ratio IC50", "setting": "Saccharomyces cerevisiae [6]", "result": 10.9}, {"measurement": "FIC50", "setting": "Saccharomyces cerevisiae [7]", "result": 1.2}, {"measurement": "FIC50", "setting": "Saccharomyces cerevisiae [8]", "result": 0.04}, {"measurement": "FIC50", "setting": "Saccharomyces cerevisiae [9]", "result": 1}, {"measurement": "FIC50", "setting": "Saccharomyces cerevisiae [10]", "result": 0.07}, {"measurement": "FIC50", "setting": "Saccharomyces cerevisiae [11]", "result": 0.02}, {"measurement": "FIC50", "setting": "Saccharomyces cerevisiae [12]", "result": 0.02}, {"measurement": "fractional inhibitory concentration index (FICI)", "setting": "Saccharomyces cerevisiae [13]", "result": 1.27}, {"measurement": "fractional inhibitory concentration index (FICI)", "setting": "Saccharomyces cerevisiae [14]", "result": 0.06}, {"measurement": "fractional inhibitory concentration index (FICI)", "setting": "Saccharomyces cerevisiae [15]", "result": 1.02}]}, {"smiles": "CC(=O)O[C@@H]1[C@@H](O)[C@@H](OC(C)=O)/C(C)=C/[C@H]2[C@@H](OC(=O)c3ccccc3)[C@H](C)C[C@]2(OC(C)=O)[C@H](OC(C)=O)[C@@H](C)/C=C/C1(C)C", "values": [{"measurement": "inhibition", "setting": "Candida albicans [1]", "result": "Active"}, {"measurement": "IC50", "setting": "Saccharomyces cerevisiae [2]", "result": 2300, "unit": "nM"}, {"measurement": "IC50", "setting": "Saccharomyces cerevisiae [3]", "result": 3.7, "unit": "µM"}, {"measurement": "IC50", "setting": "Saccharomyces cerevisiae [4]", "result": 3.5, "unit": "µM"}, {"measurement": "Ratio IC50", "setting": "Saccharomyces cerevisiae [5]", "result": 1.6}, {"measurement": "Ratio IC50", "setting": "Saccharomyces cerevisiae [6]", "result": 1.5}, {"measurement": "FIC50", "setting": "Saccharomyces cerevisiae [7]", "result": 1.2}, {"measurement": "FIC50", "setting": "Saccharomyces cerevisiae [8]", "result": 0.08}, {"measurement": "FIC50", "setting": "Saccharomyces cerevisiae [9]", "result": 1}, {"measurement": "FIC50", "setting": "Saccharomyces cerevisiae [10]", "result": 0.07}, {"measurement": "FIC50", "setting": "Saccharomyces cerevisiae [11]", "result": 0.34}, {"measurement": "FIC50", "setting": "Saccharomyces cerevisiae [12]", "result": 0.36}, {"measurement": "fractional inhibitory concentration index (FICI)", "setting": "Saccharomyces cerevisiae [13]", "result": 1.27}, {"measurement": "fractional inhibitory concentration index (FICI)", "setting": "Saccharomyces cerevisiae [14]", "result": 0.42}, {"measurement": "fractional inhibitory concentration index (FICI)", "setting": "Saccharomyces cerevisiae [15]", "result": 1.36}]}, {"smiles": "CC(=O)O[C@@H]1[C@@H](OC(C)=O)C(C)(C)/C=C/[C@H](C)[C@@H](OC(C)=O)[C@@]2(OC(C)=O)C[C@@H](C)[C@H](OC(=O)c3ccccc3)/C2=C\\[C@](C)(O)[C@@H]1O", "values": [{"measurement": "inhibition", "setting": "Candida albicans [1]", "result": "inactive"}]}, {"smiles": "C=C1CCC(=O)C(C)(C)/C=C/[C@H](C)C(=O)[C@@]2(OC(C)=O)C[C@H](C)[C@H](OC(=O)c3ccccc3)[C@@H]2[C@H]1OC(C)=O", "values": [{"measurement": "inhibition", "setting": "Candida albicans [1]", "result": "Active"}, {"measurement": "inhibition", "setting": "Candida albicans [16]", "result": "Active"}]}, {"smiles": "C=C1[C@H](OC(C)=O)[C@@H](OC(C)=O)[C@@H](OC(C)=O)C(C)(C)/C=C/[C@H](C)C(=O)[C@@]2(OC(C)=O)C[C@H](C)[C@H](OC(C)=O)[C@@H]2[C@H]1OC(=O)c1ccccc1", "values": [{"measurement": "inhibition", "setting": "Candida albicans [1]", "result": "inactive"}]}, {"smiles": "CC(=O)O[C@@H]1[C@@H](OC(C)=O)C(C)(C)/C=C/[C@H](C)C(=O)[C@@]2(OC(C)=O)C[C@@H](C)[C@H](OC(=O)c3ccccc3)/C2=C/[C@](C)(O)[C@@H]1OC(C)=O", "values": [{"measurement": "inhibition", "setting": "Candida albicans [1]", "result": 88, "unit": "%"}, {"measurement": "inhibition", "setting": "Candida albicans [16]", "result": "Active"}, {"measurement": "IC50", "setting": "Saccharomyces cerevisiae [2]", "result": 2300, "unit": "nM"}, {"measurement": "IC50", "setting": "Saccharomyces cerevisiae [3]", "result": 26.7, "unit": "µM"}, {"measurement": "IC50", "setting": "Saccharomyces cerevisiae [4]", "result": 28.3, "unit": "µM"}, {"measurement": "Ratio IC50", "setting": "Saccharomyces cerevisiae [5]", "result": 11.6}, {"measurement": "Ratio IC50", "setting": "Saccharomyces cerevisiae [6]", "result": 12.3}, {"measurement": "FIC50", "setting": "Saccharomyces cerevisiae [7]", "result": 1.2}, {"measurement": "FIC50", "setting": "Saccharomyces cerevisiae [8]", "result": 0.02}, {"measurement": "FIC50", "setting": "Saccharomyces cerevisiae [9]", "result": 0.5}, {"measurement": "FIC50", "setting": "Saccharomyces cerevisiae [10]", "result": 0.07}, {"measurement": "FIC50", "setting": "Saccharomyces cerevisiae [11]", "result": 0.01}, {"measurement": "FIC50", "setting": "Saccharomyces cerevisiae [12]", "result": 0.02}, {"measurement": "fractional inhibitory concentration index (FICI)", "setting": "Saccharomyces cerevisiae [13]", "result": 1.27}, {"measurement": "fractional inhibitory concentration index (FICI)", "setting": "Saccharomyces cerevisiae [14]", "result": 0.03}, {"measurement": "fractional inhibitory concentration index (FICI)", "setting": "Saccharomyces cerevisiae [15]", "result": 0.52}]}]}
